Results from different studies.
Protocols differ between the studies behind these lines.
HTR2C: 5-hydroxytryptamine receptor 2C (HTR2C, Homo sapiens, UniProt P28335)

| Compound | target | assay | conditions | measurement | value |
| --- | --- | --- | --- | --- | --- |
| COc1cc2c3c(c1OC)-c1c(OC)ccc(Cl)c1CC3N(C)CC2 (racemic) | HTR2C | ligand displacement, radioligand | 10 µM | inhibition | 80% |
| O=P(O)(O)O[C@H]1[C@H](OP(=O)(O)O)[C@@H](OP(=O)(O)O)[C@H](OP(=O)(O)O)[C@@H](OP(=O)(O)O)[C@H]1OP(=O)(O)O | Toxin B (tcdB, Clostridioides difficile, UniProt P18177) | binding, ITC | – | residence time | 0.4 min |
| COc1cc(CCNC(C)c2ccccc2O)c(OC)cc1Br (stereo not drawn) | HTR2C | calcium signal, agonist | – | Emax | 92% |
| CC(C)CC(=O)OC[C@H]1O[C@@](C#N)(c2ccc3c(N)ncnn23)[C@H](O)[C@@H]1O | B2 bradykinin receptor (BDKRB2, Homo sapiens, UniProt P30411) | cell-free assay | 20 µM | inhibition | -2% |
| COc1cc2c(cc1OC)-c1c(OC)c(OC)cc3c1[C@H](C2)N(C)CC3 | HTR2C | ligand displacement, radioligand | 10 µM | inhibition | 79% |
| COc1cc(CCNCc2ccccc2O)c(OC)cc1C#N | HTR2C | G protein activation, agonist, BRET | – | Emax | 122% |
| [2H]c1c([2H])c([C@]2([2H])CCCN2C(=O)C(C)(C)Oc2ccc3cn[nH]c3c2)c([2H])c([2H])c1C([2H])([2H])[2H] | Tyrosine-protein kinase receptor TYRO3 (TYRO3, Homo sapiens, UniProt Q06418) | binding, competition with immobilised ligand | 1 µM | remaining binding | 57% |
| COc1cc(CCNC(C)c2ccccc2)c(OC)cc1C#N (stereo not drawn) | HTR2C | calcium signal, agonist | – | Emax | 41% |
| Nc1ncnc2c1ncn2[C@@H]1O[C@H](C[C@@H](N)CC[C@H](N)C(=O)O)[C@@H](O)[C@H]1O | mRNA cap guanine-N(7) methyltransferase (RNMT, Homo sapiens, UniProt O43148) | enzyme activity, inhibitor | 12.5 µM | inhibition | 61.8% |
